In ChEMBL document CHEMBL1142437, “Constrained analogues of procaine as novel small molecule inhibitors of DNA methyltransferase-1” (J Med Chem, 2008):
Calls of active or inactive are those of the source. The rule behind the calls is not given here.

Each compound was assayed on HL-60 (assay: Induction of chromosomal satellite repeats demethylation in human HL60 cells at 0.5 mM after 72 hrs).
Format: functional, cell-based
Outline: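 HL60 human myeloid leukemia cells exposed 72 h to 0.5 mM drug in DMSO, DMSO (1%) as control. Methylation of chromosomal satellite repeats (C1S2) assessed by COBRA assay on genomic DNA.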
With `CCN(CC)CCOC(=O)c1ccc(N)cc1` the Activity was “Active”. `O=[N+]([O-])c1ccc(C2=NC[C@H](CN3CCCC3)O2)cc1` was tested, and the Activity was “Active”.

These compounds were tested against DNA (cytosine-5)-methyltransferase 1 (Homo sapiens) (UniProt P26358) (assay: Inhibition of human recombinant DNMT1 expressed in Sf9 cells).
Sequence of DNA (cytosine-5)-methyltransferase 1 (Homo sapiens) (P26358 whole entry): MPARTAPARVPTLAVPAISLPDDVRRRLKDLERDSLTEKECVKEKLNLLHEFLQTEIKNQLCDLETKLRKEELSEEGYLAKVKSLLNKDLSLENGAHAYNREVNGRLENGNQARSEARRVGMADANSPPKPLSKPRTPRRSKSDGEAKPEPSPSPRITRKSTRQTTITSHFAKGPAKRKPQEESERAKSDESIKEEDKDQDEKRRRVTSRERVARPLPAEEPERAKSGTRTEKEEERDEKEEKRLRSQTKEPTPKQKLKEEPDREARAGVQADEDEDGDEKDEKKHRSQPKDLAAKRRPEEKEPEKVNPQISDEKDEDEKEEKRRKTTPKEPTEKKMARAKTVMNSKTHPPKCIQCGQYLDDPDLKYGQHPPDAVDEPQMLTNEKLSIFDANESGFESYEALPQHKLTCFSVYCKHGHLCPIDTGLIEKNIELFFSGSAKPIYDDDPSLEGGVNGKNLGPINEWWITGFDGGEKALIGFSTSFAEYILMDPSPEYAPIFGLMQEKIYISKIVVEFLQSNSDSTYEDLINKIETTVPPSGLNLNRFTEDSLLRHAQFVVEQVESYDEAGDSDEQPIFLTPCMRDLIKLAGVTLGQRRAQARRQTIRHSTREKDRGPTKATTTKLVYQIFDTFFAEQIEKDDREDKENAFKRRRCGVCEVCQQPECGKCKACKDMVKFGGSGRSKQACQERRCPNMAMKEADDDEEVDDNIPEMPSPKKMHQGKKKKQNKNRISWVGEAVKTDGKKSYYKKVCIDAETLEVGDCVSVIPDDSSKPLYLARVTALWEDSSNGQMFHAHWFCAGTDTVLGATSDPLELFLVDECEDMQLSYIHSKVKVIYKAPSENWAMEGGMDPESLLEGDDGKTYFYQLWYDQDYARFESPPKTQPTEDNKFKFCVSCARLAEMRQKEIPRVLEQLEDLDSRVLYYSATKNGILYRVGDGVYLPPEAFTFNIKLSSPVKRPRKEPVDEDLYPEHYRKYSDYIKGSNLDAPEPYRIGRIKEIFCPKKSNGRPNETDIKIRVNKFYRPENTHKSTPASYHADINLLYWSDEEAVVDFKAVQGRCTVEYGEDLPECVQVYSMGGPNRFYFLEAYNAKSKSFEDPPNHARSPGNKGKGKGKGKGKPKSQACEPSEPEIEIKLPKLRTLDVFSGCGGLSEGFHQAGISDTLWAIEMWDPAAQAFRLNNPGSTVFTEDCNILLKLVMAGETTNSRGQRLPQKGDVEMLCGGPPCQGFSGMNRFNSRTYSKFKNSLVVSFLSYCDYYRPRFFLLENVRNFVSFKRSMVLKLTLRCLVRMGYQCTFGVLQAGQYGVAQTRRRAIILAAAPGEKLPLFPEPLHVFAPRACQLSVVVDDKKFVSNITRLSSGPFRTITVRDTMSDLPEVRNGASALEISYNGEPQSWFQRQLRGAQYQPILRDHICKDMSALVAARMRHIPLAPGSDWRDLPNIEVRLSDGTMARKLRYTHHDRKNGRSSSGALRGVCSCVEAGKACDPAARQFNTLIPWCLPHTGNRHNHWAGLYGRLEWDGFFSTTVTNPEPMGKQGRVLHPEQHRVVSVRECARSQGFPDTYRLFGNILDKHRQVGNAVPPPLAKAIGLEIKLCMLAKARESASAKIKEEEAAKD
With `CCN(CC)C[C@H]1CN=C(c2ccc([N+](=O)[O-])cc2)O1` the Activity was “Active”. `CCN(CC)C[C@H]1COC(c2ccc([N+](=O)[O-])cc2)=N1` was tested, and the Activity was “Active”. With `CCN(CC)C[C@@H]1CN=C(c2ccc([N+](=O)[O-])cc2)O1` the Activity was “Active”. With `O=[N+]([O-])c1ccc(C2=N[C@@H](CN3CCCC3)CO2)cc1` the Activity was “Active”. With `CCN(CC)C[C@@H]1COC(c2ccc([N+](=O)[O-])cc2)=N1` the Activity was “Active”. For `O=[N+]([O-])c1ccc(C2=NC[C@H](CN3CCCC3)O2)cc1`, the Activity was “Active”. For `O=[N+]([O-])c1ccc(C2=N[C@H](CN3CCCC3)CO2)cc1`, the Activity was “Active”.
